Laboratory results as given in ChEMBL document CHEMBL5346861, “Designing quinoline-isoniazid hybrids as potent anti-tubercular agents inhibiting mycolic acid biosynthesis” (Eur J Med Chem, 2022).
In brackets after ≈: the same amount, converted by molar mass. Activity calls are given as the source filed them. The rule behind the calls is not given here.

Key:
[1] = system: Mycobacterium tuberculosis; assay: Antimycobacterial activity against Mycobacterium tuberculosis mc2 6230 assessed as inhibition of bacterial growth measured after 7 days by broth dilution method; assay type: functional; conditions: mc2 6230, 168 h, time 7 day
Procedure, shortened: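 Pantothenate auxotroph carrying empty pMV261. 2-fold serial dilutions, 37 °C, no agitation, 7 days. MIC99 is the lowest concentration with no turbidity change. DMSO vehicle control.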

Mycobacterium marinum = assay: Antimycobacterial activity against Mycobacterium marinum M strain assessed as inhibition of bacterial growth measured after 6 days by broth dilution method; assay type: functional; conditions: 144 h, time 6 day
Procedure, shortened: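 MIC99 by 2-fold serial broth dilution in 7H9 with 10% OADC and 0.025% tyloxapol. Inoculum 5.10⁶ CFU/mL. Incubated without agitation at 30 °C, scored for no turbidity change after 6 days. DMSO vehicle control.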

[2] = system: Mycobacteroides abscessus; assay: Antimycobacterial activity against Mycobacterium abscessus CIP104536 smooth variant assessed as inhibition of bacterial growth measured after 4 days by broth dilution method; assay type: functional; conditions: CIP104536, 96 h, time 4 day
Procedure, shortened: (§1)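 MIC99 by CLSI broth 2-fold serial dilution in CaMHB. Inoculum 5.10⁶ CFU/mL. Incubated at 30 °C and read by turbidity after 4 days. DMSO vehicle control, INH reference.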

[3] = system: Mycobacteroides abscessus; assay: Antimycobacterial activity against Mycobacterium abscessus CIP104536 rough variant assessed as inhibition of bacterial growth measured after 4 days by broth dilution method; assay type: functional; conditions: CIP104536, 96 h, time 4 day; procedure, shortened: as §1
[4] = system: Mycobacterium tuberculosis; assay: Antimycobacterial activity against Mycobacterium tuberculosis mc2 6230 assessed as reduction in log10 CFU at 5 times of MIC measured after 3 days by time-killing kinetics assay; assay type: functional; conditions: time 3 day
Procedure, shortened: (§2)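 Exposed to 1x, 5x or 20x MIC at 37 °C for up to 6 days. Serial dilutions plated on 7H10/OADC/pantothenate and colonies counted after 3 weeks. Mean of four independent experiments in technical triplicate, with SD. DMSO negative control.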

[5] = system: Mycobacterium tuberculosis; assay: Antimycobacterial activity against Mycobacterium tuberculosis mc2 6230 assessed as reduction in log10 CFU at 1 time of MIC measured after 6 days by time-killing kinetics assay; assay type: functional, organism-based; conditions: time 6.0 day; procedure, shortened: as §2
[6] = system: Mycobacterium tuberculosis; assay: Antimycobacterial activity against Mycobacterium tuberculosis mc2 6230 assessed as reduction in log10 CFU at 20 times of MIC measured after 6 days by time-killing kinetics assay; assay type: functional; conditions: time 6 day; procedure, shortened: as §2
[7] = Cytotoxicity against human THP-1 cells assessed as reduction in cell viability measured after 24 hrs by resazurin staining based analysis; assay type: toxicity
Procedure, shortened: (§3)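 THP-1 monocytes differentiated with 20 ng/mL PMA for 48 hrs at 1×10^5 cells/well. Compounds added by serial dilution from 100 µg/mL for 24 or 72 hrs at 37 °C and 5% CO₂. Resazurin 10% for 4 hrs, fluorescence at ex 540/em 590 nm. Mean of three independent experiments in triplicate. INH and RFB reference drugs.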

Vero = assay: Cytotoxicity against African green monkey Vero cells assessed as reduction in cell viability measured after 24 hrs by resazurin staining based analysis; assay type: toxicity; conditions: chlorocebus sabaeus
Procedure, shortened: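 Vero cells in RPMI 1640 with 10% FCS, 2×10^4 cells/well, adhered overnight at 37 °C and 5% CO₂. Compounds added at 100 to 0.78 µg/mL for 24 hrs. 10% resazurin added for 4 hrs, fluorescence read at ex 540/em 590 nm.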

[8] = Cytotoxicity against human THP-1 cells assessed as reduction in cell viability measured after 72 hrs by resazurin staining based analysis; assay type: toxicity; procedure, shortened: as §3
[9] = system: Mycobacterium tuberculosis; assay: Antimycobacterial activity against Mycobacterium tuberculosis mc2 6230 assessed as inhibition of bacterial growth at 1 ug/ml measured after 7 days by broth dilution method; assay type: functional, organism-based; conditions: dose 1.0 µg/ml, time 7.0 day
[10] = Selectivity index, […] Mycobacterium tuberculosis H37Rv to CC50 for cytotoxicity against human THP-1 cells; assay type: toxicity, cell-based; conditions: read-out: Selectivity Index
[11] = Selectivity index, […] Mycobacterium marinum M strain to CC50 for cytotoxicity against human THP-1 cells; assay type: toxicity, cell-based; conditions: read-out: Selectivity Index
[12] = Selectivity index, […] Mycobacterium abscessus CIP104536 smooth variant to CC50 for cytotoxicity against human THP-1 cells; assay type: toxicity, cell-based; conditions: read-out: Selectivity Index
[13] = Selectivity index, […] Mycobacterium abscessus CIP104536 rough variant to CC50 for cytotoxicity against human THP-1 cells; assay type: toxicity, cell-based; conditions: read-out: Selectivity Index
[14] = system: Mycobacterium tuberculosis; assay: Inhibition of mycolic acid biosynthesis in Mycobacterium tuberculosis mc2 6230 assessed as decrease in alpha-mycolic acid incubated for 15 mins followed by 14C-labeled acetate addition measured after 7 hrs by TLC analysis; assay type: functional, organism-based; conditions: time 435.0 min
[15] = system: Mycobacterium tuberculosis; assay: Inhibition of mycolic acid biosynthesis in Mycobacterium tuberculosis mc2 6230 assessed as decrease in methoxy-mycolic acid incubated for 15 mins followed by 14C-labeled acetate addition measured after 7 hrs by TLC analysis; assay type: functional, organism-based; conditions: time 435.0 min
[16] = system: Mycobacterium tuberculosis; assay: Inhibition of mycolic acid biosynthesis in Mycobacterium tuberculosis mc2 6230 assessed as decrease in keto-mycolic acid incubated for 15 mins followed by 14C-labeled acetate addition measured after 7 hrs by TLC analysis; assay type: functional, organism-based; conditions: time 435.0 min

O=C(N/N=C/c1ccccc1-n1cc(CN2CCN(c3ccnc4cc(Cl)ccc34)CC2)nn1)c1cnccn1
MIC [1]: > 200 µg/mL

COc1cc(/C=N/NC(=O)c2cnccn2)ccc1OCc1cn(CCCNc2ccnc3cc(Cl)ccc23)nn1
MIC [1]: > 200 µg/mL

O=Cc1ccc(OCc2cn(CCCNc3ccnc4cc(Cl)ccc34)nn2)cc1
MIC [1]: 50 µg/mL (≈ 119 µM)
MIC (Mycobacterium marinum): 200 µg/mL (≈ 474 µM)
MIC [2]: > 200 µg/mL
MIC [3]: > 200 µg/mL

COc1cc(/C=N/NC(=O)c2cnccn2)ccc1OCc1cn(-c2ccnc3cc(Cl)ccc23)nn1
MIC [1]: > 200 µg/mL

O=C(N/N=C/c1ccc(OCc2cn(-c3ccnc4cc(Cl)ccc34)nn2)cc1)c1cnccn1
MIC [1]: > 200 µg/mL

COc1cc(/C=N/NC(=O)c2cnccn2)ccc1OCc1cn(CCNc2ccnc3cc(Cl)ccc23)nn1
MIC [1]: > 200 µg/mL

O=C(N/N=C/c1ccc(OCc2cn(CCNc3ccnc4cc(Cl)ccc34)nn2)cc1)c1ccncc1
Activity [4]: 2 log10CFU/ml
MIC [1]: 0.5 µg/mL (≈ 0.949 µM)
MIC (Mycobacterium marinum): 200 µg/mL (≈ 380 µM)
MIC [2]: > 200 µg/mL
MIC [3]: > 200 µg/mL
Activity [5]: Active
Activity [6]: ~3 log10CFU/ml
CC50 at 24 h [7]: > 100 µg/mL
Activity (Vero): Non-Toxic
CC50 at 72 h [8]: 34 µg/mL (≈ 64.5 µM)
Activity [9]: Active

O=Cc1ccc(OCc2cn(CCNc3ccnc4cc(Cl)ccc34)nn2)cc1
MIC [1]: > 200 µg/mL

O=C(N/N=C/c1ccccc1-n1cc(CN2CCN(c3ccnc4cc(Cl)ccc34)CC2)nn1)c1cccnc1
MIC [1]: > 200 µg/mL

COc1cc(/C=N/NC(=O)c2cccnc2)ccc1OCc1cn(-c2ccnc3cc(Cl)ccc23)nn1
MIC [1]: > 200 µg/mL

O=C(N/N=C/c1ccc(OCc2cn(CCCNc3ccnc4cc(Cl)ccc34)nn2)cc1)c1cccnc1
MIC [1]: > 200 µg/mL

COc1cc(/C=N/NC(=O)c2cccnc2)ccc1OCc1cn(CCNc2ccnc3cc(Cl)ccc23)nn1
MIC [1]: > 200 µg/mL

COc1cc(/C=N/NC(=O)c2cccnc2)ccc1OCc1cn(CCCNc2ccnc3cc(Cl)ccc23)nn1
MIC [1]: > 200 µg/mL

O=C(N/N=C/c1ccc(OCc2cn(CCNc3ccnc4cc(Cl)ccc34)nn2)cc1)c1cccnc1
MIC [1]: > 200 µg/mL

COc1cc(/C=N/NC(=O)c2ccncc2)ccc1OCc1cn(-c2ccnc3cc(Cl)ccc23)nn1
Activity [4]: 2 log10CFU/ml
MIC [1]: 0.5 µg/mL (≈ 0.973 µM)
MIC (Mycobacterium marinum): > 200 µg/mL
MIC [2]: > 200 µg/mL
MIC [3]: > 200 µg/mL
Activity [5]: Active
Activity [6]: ~3 log10CFU/ml
CC50 at 24 h [7]: > 100 µg/mL
CC50 at 72 h [8]: > 100 µg/mL
selectivity ratio [10]: > 200
selectivity ratio [11]: > 200
selectivity ratio [12]: > 200
selectivity ratio [13]: > 200
Activity [9]: Active

O=C(N/N=C/c1ccc(OCc2cn(-c3ccnc4cc(Cl)ccc34)nn2)cc1)c1ccncc1
Activity [4]: 2 log10CFU/ml
MIC [1]: 0.25 µg/mL (≈ 0.517 µM)
MIC (Mycobacterium marinum): > 200 µg/mL
MIC [2]: > 200 µg/mL
MIC [3]: > 200 µg/mL
Activity [5]: Active
Activity [6]: ~3 log10CFU/ml
CC50 at 24 h [7]: > 100 µg/mL
Activity (Vero): Non-Toxic
CC50 at 72 h [8]: > 100 µg/mL
selectivity ratio [10]: > 200
selectivity ratio [11]: > 200
selectivity ratio [12]: > 200
selectivity ratio [13]: > 200
Activity [9]: Active

O=C(N/N=C/c1ccc(OCc2cn(CCCNc3ccnc4cc(Cl)ccc34)nn2)cc1)c1cnccn1
MIC [1]: > 200 µg/mL

O=Cc1ccccc1-n1cc(CN2CCN(c3ccnc4cc(Cl)ccc34)CC2)nn1
MIC [1]: 100 µg/mL (≈ 231 µM)
MIC (Mycobacterium marinum): > 200 µg/mL
MIC [2]: > 200 µg/mL
MIC [3]: > 200 µg/mL

COc1cc(C=O)ccc1OCc1cn(CCNc2ccnc3cc(Cl)ccc23)nn1
MIC [1]: > 200 µg/mL

CO[C@H]1/C=C/O[C@@]2(C)Oc3c(C)c(O)c4c(c3C2=O)C2=NC3(CCN(CC(C)C)CC3)NC2=C(NC(=O)/C(C)=C\C=C\[C@H](C)[C@H](O)[C@@H](C)[C@@H](O)[C@@H](C)[C@H](OC(C)=O)[C@@H]1C)C4=O [RIFABUTIN]
CC50 at 24 h [7]: 60 µg/mL (≈ 70.8 µM)

O=C(N/N=C/c1ccc(OCc2cn(-c3ccnc4cc(Cl)ccc34)nn2)cc1)c1cccnc1
MIC [1]: > 200 µg/mL

NNC(=O)c1ccncc1 [ISONIAZID]
MIC [1]: 0.05 µg/mL (≈ 0.365 µM)
MIC (Mycobacterium marinum): 25 µg/mL (≈ 182 µM)
MIC [2]: > 200 µg/mL
MIC [3]: > 200 µg/mL
inhibition [14]: Dose-Dependent Effect
inhibition [15]: Dose-Dependent Effect
inhibition [16]: Dose-Dependent Effect

Clc1ccc2c(N3CCNCC3)ccnc2c1
MIC [1]: 92 µg/mL (≈ 371 µM)

COc1cc(/C=N/NC(=O)c2ccncc2)ccc1OCc1cn(CCNc2ccnc3cc(Cl)ccc23)nn1
Activity [4]: 2 log10CFU/ml
MIC [1]: 0.5 µg/mL (≈ 0.898 µM)
MIC (Mycobacterium marinum): > 200 µg/mL
MIC [2]: > 200 µg/mL
MIC [3]: > 200 µg/mL
Activity [5]: Active
Activity [6]: ~3 log10CFU/ml
CC50 at 24 h [7]: > 100 µg/mL
Activity (Vero): Non-Toxic
CC50 at 72 h [8]: 73 µg/mL (≈ 131 µM)
Activity [9]: Active

COc1cc(/C=N/NC(=O)c2ccncc2)ccc1OCc1cn(CCCNc2ccnc3cc(Cl)ccc23)nn1
Activity [4]: 2 log10CFU/ml
MIC [1]: 0.25 µg/mL (≈ 0.438 µM)
MIC (Mycobacterium marinum): 100 µg/mL (≈ 175 µM)
MIC [2]: > 200 µg/mL
MIC [3]: > 200 µg/mL
Activity [5]: Active
Activity [6]: ~3 log10CFU/ml
CC50 at 24 h [7]: > 100 µg/mL
Activity (Vero): Non-Toxic
CC50 at 72 h [8]: > 100 µg/mL
selectivity ratio [10]: > 200
selectivity ratio [11]: > 200
selectivity ratio [12]: > 200
selectivity ratio [13]: > 200
Activity [9]: Active

O=C(N/N=C/c1ccc(OCc2cn(CCCNc3ccnc4cc(Cl)ccc34)nn2)cc1)c1ccncc1
Activity [4]: 2 log10CFU/ml
MIC [1]: 0.5 µg/mL (≈ 0.924 µM)
MIC (Mycobacterium marinum): 50 µg/mL (≈ 92.4 µM)
MIC [2]: > 200 µg/mL
MIC [3]: > 200 µg/mL
Activity [5]: Active
Activity [6]: ~3 log10CFU/ml
CC50 at 24 h [7]: > 100 µg/mL
Activity (Vero): Non-Toxic
CC50 at 72 h [8]: 67 µg/mL (≈ 124 µM)
Activity [9]: Active

COc1cc(C=O)ccc1OCc1cn(-c2ccnc3cc(Cl)ccc23)nn1
MIC [1]: > 200 µg/mL

COc1cc(C=O)ccc1OCc1cn(CCCNc2ccnc3cc(Cl)ccc23)nn1
MIC [1]: > 200 µg/mL

O=Cc1ccc(OCc2cn(-c3ccnc4cc(Cl)ccc34)nn2)cc1
MIC [1]: > 200 µg/mL
